Screens as filed in PubChem BioAssay.
PERK inhibitor = human PERK inhibition, primary cell-based screen. Q9NZJ5. CHO PERK-DD fusion, SEAP luminescence translation reporter. AID 1416. inhibition, % at 5.6 µM. 0.17% of 220,000 active;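 active = inhibition above the mean inhibition of all tested compounds plus 3 SD, set separately per screening campaign, cut at about 2.9% in these data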;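 also: PERK kinase domain activated by AP20187 dimerizer at 100 nM; 0% = DMSO with dimerizer and 100% = rapamycin at 8.4 µM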
Hck-Nef inh = human Hck-Nef kinase inhibition. inhibition, % at 20 µM. 0.68% of 220,000 active. Recombinant Hck-YEEI plus Nef, Z-Lyte FRET kinase assay;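 active = Hck-Nef kinase inhibition above about 50%, limit read from the data; inactive = inhibition below that limit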;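 also: 0% = DMSO with Hck plus Nef and 100% = Hck alone without Nef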
Runt-CBFb FRET = blocks binding of human RUNX1 Runt domain to CBFb; Q01196+Q13951; Cerulean-Runt/Venus-CBFb FRET ratio 530/480, 1 h; inhibition, % at 20 µM; 0.46% of 220,000 active;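 active = inhibition over about 50% at 20 µM in the single-dose screen, limit read from the data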;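 also: 0% = DMSO wells and 100% = excess unlabeled CBFb competitor control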
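test system = Cerulean-Runt domain fusion protein, energy donor | probe or stimulus = Venus-CBFb binding partner, 100 nM | incubation = two 1 h room-temperature incubations shielded from light | detection = fluorescence energy transfer, 422 nm excitation, 530/480 nm emission | measure = loss of energy transfer signal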
RanGTP-Impb inh = inhibitors of RanGTP-importin-beta interaction, primary screen, biochemical, FRET, CFP-Ran, YFP-importin-beta, homogeneous. cell-free CFP-Ran/YFP-importin-beta FRET ratio. 1.1% of 300,000 active. AID 2216. inhibition, % (test concentration not listed);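 active = more than half of the replicate wells show a fall in the fluorescence ratio signal beyond about 16%, limit read from the data, passing the limit was not always enough; inconclusive = exactly half of the replicate wells pass the set limit; inactive = fewer than half of replicates pass the limit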;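 also: 0% = DMSO wells and 100% = Ran loaded with GDP instead of GTP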
eIF4E 4G PPI = inhibitors of eIF4E and eIF4G interaction in translation initiation. P63073+Q04637. TR-FRET eIF4E-eIF4GI(517-606) binding, 2 h. inhibition, % at 21.7 µM. 0.37% of 220,000 active. AID 782;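 active = inhibition above about 30%, limit read from the data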;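 also: 0% = full FRET control wells and 100% = background wells lacking eIF4GI fragment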
Target sequence (P63073 whole entry, looked up, the tested form may be a part): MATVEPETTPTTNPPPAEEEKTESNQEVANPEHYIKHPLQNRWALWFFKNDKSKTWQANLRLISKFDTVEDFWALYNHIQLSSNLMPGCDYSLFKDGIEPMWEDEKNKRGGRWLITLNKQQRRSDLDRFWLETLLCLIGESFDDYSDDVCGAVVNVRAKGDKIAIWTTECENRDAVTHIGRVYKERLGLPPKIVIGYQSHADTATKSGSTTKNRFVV
Target sequence (Q04637 whole entry, looked up, the tested form may be a part): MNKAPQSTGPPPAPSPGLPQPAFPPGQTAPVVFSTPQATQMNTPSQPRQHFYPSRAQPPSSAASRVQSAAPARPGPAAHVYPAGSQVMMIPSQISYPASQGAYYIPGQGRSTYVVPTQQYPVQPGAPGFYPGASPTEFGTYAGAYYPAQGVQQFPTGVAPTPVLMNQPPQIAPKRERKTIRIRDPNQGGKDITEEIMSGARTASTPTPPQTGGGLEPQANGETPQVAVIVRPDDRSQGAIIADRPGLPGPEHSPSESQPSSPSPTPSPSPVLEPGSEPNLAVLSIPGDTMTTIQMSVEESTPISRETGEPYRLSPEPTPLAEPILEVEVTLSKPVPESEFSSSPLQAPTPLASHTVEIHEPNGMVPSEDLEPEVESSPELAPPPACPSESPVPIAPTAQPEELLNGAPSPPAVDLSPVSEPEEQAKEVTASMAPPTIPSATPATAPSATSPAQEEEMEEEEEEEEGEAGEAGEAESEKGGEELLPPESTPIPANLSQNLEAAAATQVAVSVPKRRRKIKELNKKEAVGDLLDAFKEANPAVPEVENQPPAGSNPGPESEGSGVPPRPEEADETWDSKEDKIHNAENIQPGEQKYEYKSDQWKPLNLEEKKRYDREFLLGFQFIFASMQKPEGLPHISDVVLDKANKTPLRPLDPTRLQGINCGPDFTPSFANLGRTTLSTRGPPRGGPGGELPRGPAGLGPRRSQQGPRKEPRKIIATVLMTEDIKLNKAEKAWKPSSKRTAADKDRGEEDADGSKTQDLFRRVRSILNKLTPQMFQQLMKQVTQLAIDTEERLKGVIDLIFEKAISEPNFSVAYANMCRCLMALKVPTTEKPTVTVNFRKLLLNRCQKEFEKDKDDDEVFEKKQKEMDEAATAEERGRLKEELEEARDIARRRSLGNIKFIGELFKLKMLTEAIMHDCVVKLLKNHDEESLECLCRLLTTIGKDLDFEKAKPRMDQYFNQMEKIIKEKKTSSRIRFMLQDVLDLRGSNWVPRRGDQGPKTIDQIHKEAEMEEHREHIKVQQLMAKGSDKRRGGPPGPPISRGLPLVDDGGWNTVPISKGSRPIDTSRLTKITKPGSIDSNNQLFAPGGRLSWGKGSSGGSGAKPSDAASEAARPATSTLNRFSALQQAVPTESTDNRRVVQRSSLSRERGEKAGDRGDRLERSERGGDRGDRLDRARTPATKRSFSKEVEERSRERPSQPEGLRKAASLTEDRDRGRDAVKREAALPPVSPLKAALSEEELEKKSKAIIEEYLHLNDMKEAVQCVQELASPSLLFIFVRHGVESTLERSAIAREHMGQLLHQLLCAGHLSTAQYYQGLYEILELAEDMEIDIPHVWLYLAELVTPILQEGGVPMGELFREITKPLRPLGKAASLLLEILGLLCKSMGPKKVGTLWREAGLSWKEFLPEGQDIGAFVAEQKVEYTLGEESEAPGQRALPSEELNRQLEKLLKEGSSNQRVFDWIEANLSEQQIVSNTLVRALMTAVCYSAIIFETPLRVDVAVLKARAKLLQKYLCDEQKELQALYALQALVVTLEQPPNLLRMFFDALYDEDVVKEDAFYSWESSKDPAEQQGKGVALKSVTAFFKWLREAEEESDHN
Runt-SMMHC FRET = inhibitors of human RUNX1 Runt domain binding to CBFb-SMMHC. Q01196+Q13951. 0.74% of 220,000 active. Cerulean-Runt/Venus-CBFb-SMMHC FRET ratio 530/480, 1 h. AID 1434. inhibition, % at 20 µM;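 active = mean inhibition across duplicate retests at 20 µM reaching about 50%, limit read from the data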;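 also: 0% = DMSO wells and 100% = wells with excess untagged CBFb-SMMHC; inhibitors lower the FRET ratio by blocking Runt binding to CBFb-SMMHC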
Hck-Nef confirm = Hck-Nef kinase inhibition, confirmation. Recombinant Hck-YEEI:Nef, Z-Lyte FRET kinase assay. AID 463188. calls only at 10 µM. 28% of 1,300 active. shares compounds with Hck-Nef inh;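 active = average inhibition of at least 50%, with Z-scores no higher than 3 in both the phospho-tyrosine peptide and fluorescence counterscreens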
* marks the source's active call; other numbers are inactive results; i = inactive; ? = inconclusive; / = not tested or not shown; + = active, no number. An excerpt weighted towards active compounds, which were near 2.2% of everything screened.

SMILES | PERK inhibitor | Hck-Nef inh | Runt-CBFb FRET | RanGTP-Impb inh | eIF4E 4G PPI | Runt-SMMHC FRET | Hck-Nef confirm
Cc1nc2c(C)cccn2c(=O)c1NC(=O)c1ccco1 | / | / | / | -3.2 | / | / | /
Cc1ccc(N(C(=O)c2snc(C(N)=O)c2N)C(C(=O)NCCC(C)C)c2ccco2)cc1 (stereo not drawn) | 0.1 | 74.8* | -3.0 | -0.6 | -0.9 | 9.2 | /
COc1ccc2oc(/C=C/N(C)C)c(C(=O)c3ccc(Cl)cc3)c2c1 | 0.7 | 98.4* | 3.0 | 2.0 | 8.0 | -12.2 | i
Cc1nn(CCc2nn[nH]n2)c2nc(-c3ccc(C4CCCCC4)cc3)cc(C(F)(F)F)c12 | -0.1 | 71.0* | 5.1 | -0.4 | 17.6 | -4.0 | +
O=C(Nc1ccc(Cl)cc1)Nc1ccc2c(c1)N1CCN=C1S2 | -0.9 | 3.6 | 0.3 | -3.6 | -3.4 | 3.4 | /
O=C(NCCN1CCOCC1)c1cc2c(=O)n3ccccc3nc2n1Cc1ccccc1 | -1.1 | 52.3* | 19.7 | 5.6 | -4.4 | 48.0 | i
COC(OC)c1ccnc(-c2ccc(OC(=O)c3ccccc3)cc2)n1 | 0.3 | 57.9* | -2.8 | ? | 15.9 | -2.6 | i
O=C(N=Nc1ccc(NOC(=O)c2ccccc2Br)cc1)c1ccccc1O | 0.4 | 68.1* | 4.1 | 6.1 | 4.8 | -2.5 | i
CCOC(=O)c1c(NC(=S)Nc2cccc(C)c2)sc2c1CC(C)(C)SC2 | 0.3 | 2.3 | 7.6 | 2.6 | 1.4 | 6.2 | /
CC(C)Cc1csc(NC(=O)C(C)C)c1C(=O)O | 0.4 | 8.3 | -0.4 | -0.4 | -3.0 | -1.7 | /
O=C(O)CSc1ncnc2scc(-c3ccccc3)c12 | 0.2 | 14.4 | -0.7 | 2.9 | -0.9 | -2.3 | /
CC1(C)OC(=O)C(=Cc2ccc(-c3ccc(Cl)c(C(=O)O)c3)o2)C(=O)O1 | 0.5 | 77.3* | 12.4 | -1.6 | 4.8 | 7.3 | i
O=C(O)c1ccc[n+](Cc2ccc([N+](=O)[O-])cc2)c1 | / | / | / | 12.3* | / | / | /
CCN(CC)c1ccc(/C=C2\C(=O)c3ccc(C(=O)O)cc3C2=O)cc1 | 0.7 | 64.1* | -29.9 | / | 23.1 | -99.6 | i
CCCCC1=CC2=CC(=O)C(C)(OC(=O)CC)C(=O)C2=CN1CCc1ccc(Br)cc1 (stereo not drawn) | / | 22.1 | 9.3 | 2.7 | -2.5 | 10.6 | /
COc1ccc(/C=C2\SC(=N)N(c3ccc(F)cc3)C2=O)cc1OC | 0.8 | 62.6* | -0.9 | 2.6 | 15.4 | -7.3 | +
O=S(=O)(NC1CCCC1)c1ccc(Br)s1 | -0.6 | 0.7 | -0.7 | 0.3 | -7.0 | 1.0 | /
Cc1ccc(-c2noc(CCCc3ccccc3)n2)cc1 | 0.1 | 0.7 | -1.3 | 1.0 | 6.8 | -10.8 | /
Cc1c(Cl)cccc1NC(=O)CCC(=O)NNC(=O)c1ccccc1Cl | -0.6 | 1.7 | / | 5.1 | 64.5* | -3.9 | /
O=C(CCc1ccccc1)c1c(O)cc(O)cc1O | / | 68.5* | 2.2 | -1.4 | -16.9 | 2.8 | i
Cc1ccc(C)n1Cc1ccc(C(=O)O)cc1 | 1.6 | 73.9* | 3.6 | / | 5.8 | 1.6 | i
Cc1ccc(S(=O)(=O)c2cc3cc(Br)ccc3oc2=O)cc1 | 0.6 | 3.2 | -8.2 | 2.8 | 2.0 | -48.8 | /
O=c1c(C(c2ccccc2)c2c(O)sc3ccccc3c2=O)c(O)sc2ccccc12 | 1.8 | 68.3* | -2.7 | 19.2* | 19.0 | -8.9 | +
O=C(CSc1nc2ccccc2n1CCc1ccccc1)c1ccc(O)c(O)c1 | 1.3 | 189.3* | 10.2 | / | 62.5* | 2.2 | +
Cc1cc(=O)[nH]c(/N=C(\N)Nc2ccc(Oc3ccccc3)cc2)n1 | 0.3 | 51.6* | -0.5 | 0.8 | -10.8 | -0.2 | i
SMILES | PERK inhibitor | Hck-Nef inh | Runt-CBFb FRET | RanGTP-Impb inh | eIF4E 4G PPI | Runt-SMMHC FRET | Hck-Nef confirm
O=C(O)c1cc(-c2ccc(/C=C3/SC(=S)N(Cc4ccccc4)C3=O)o2)ccc1Cl | 0.5 | 140.9* | 19.3 | / | 62.0* | 3.9 | +
CCC(C)NC(=O)CCC(=O)Nc1ccc2nc(N3CC(C)CC(C)C3)cc(C)c2c1 (stereo not drawn) | 1.6 | 52.3* | -1.6 | 2.3 | -2.6 | -2.3 | i
FC(F)(F)c1cnc(Oc2cccc3ccccc23)c(Cl)c1 | 0.9 | -1.8 | -1.6 | -2.8 | 15.6 | 2.1 | /
CCOc1ccccc1C1C(C#N)=C(N)SC(N)=C1C#N | -1.0 | 2.7 | 13.0 | 11.4 | 0.3 | 42.8 | /
O=C1CSC(=S)N1/N=C/c1ccc(O)c(O)c1O | 0.2 | 79.4* | 38.9 | 9.6 | 84.4* | 42.6 | +
O=C(N/N=C/c1ccc([N+](=O)[O-])o1)c1ccc(NS(=O)(=O)c2cccs2)cc1 | 0.1 | 55.5* | -0.1 | 1.5 | -0.8 | -1.6 | i
CN(CP(=O)(O)CN(C)S(C)(=O)=O)S(C)(=O)=O | 2.4 | 0.2 | -0.6 | -1.8 | 3.0 | 2.6 | /
Cc1cc(/C=N/Nc2ccc([N+](=O)[O-])cn2)c(C)n1-c1ccc(C(=O)O)cc1 | 0.5 | 79.4* | -13.7 | 4.8 | 34.5* | -46.0 | i
CC(=O)c1ccc(S(=O)(=O)N2CCC(c3nc4ccccc4[nH]3)CC2)cc1 | / | / | / | 3.2 | / | / | /
O=c1[nH]c2ccccc2n1Cc1ccccc1 | 0.6 | 2.4 | -0.9 | 0.2 | 4.5 | -1.7 | /
CCC(CC)C(=O)Oc1c(Sc2ccccc2[N+](=O)[O-])c(C)nn1C(C)(C)C | 0.8 | -0.7 | -3.1 | ? | -1.4 | -5.4 | /
Cc1cccn2c(=O)c3cc(C(=O)NC4CCCC4)c(=N)n(CCc4ccccc4)c3nc12 | / | / | / | 178.6* | / | / | /
O=C(c1cccc(S(=O)(=O)N2CCOCC2)c1)N(Cc1ccc(F)cc1)Cc1ccco1 | 0.2 | 1.4 | -0.1 | 0.8 | 9.2 | 1.5 | /
CN1N=C(C(C)(C)C)CC1=O | 3.4* | 13.5 | -2.6 | 3.6 | -4.5 | -2.0 | /
O=C(CN1CCN(Cc2ccc3c(c2)OCO3)CC1)N1CCc2[nH]c3ccc(F)cc3c2C1 | -1.2 | -3.0 | -18.1 | -5.0 | -9.2 | -20.6 | /
Cc1csc(NC(=O)CSc2nnc(CCNC(=O)c3ccc(Cl)c(Cl)c3)n2C)n1 | -1.2 | -17.2 | 3.0 | 1.6 | -5.0 | -1.4 | /
c1csc(-c2nnc(Cc3cccc4ccccc34)o2)c1 | -0.8 | -5.7 | -0.5 | 1.1 | 2.5 | 3.4 | /
Cc1ccc(NC(=O)/C(=C\C=C\c2ccccc2)NC(=O)c2ccccc2)cc1 | -0.7 | 0.0 | 1.8 | ? | -6.1 | 2.6 | /
CCOC(=O)c1cc(C(=O)Nc2ccc(C)c(F)c2)nn1C | 0.8 | 106.1* | -1.6 | 0.7 | -5.5 | 1.0 | i
CC1CCN(S(=O)(=O)c2ccc(-c3nnc(SCc4cccnc4)o3)cc2)CC1 | 0.2 | 0.4 | -3.5 | -0.9 | 0.4 | -3.1 | /
COc1ccccc1/C=C/C=N/NC(=O)c1cc(-c2ccco2)[nH]n1 | 1.7 | 59.0* | 24.0 | -3.6 | 7.7 | 3.9 | i
O=C1/C(=C\c2ccc(O)c(O)c2)SC(=S)N1Cc1ccccc1 | / | / | / | 4.3 | / | / | /
